ChEMBL document CHEMBL2069213, “Synthesis and evaluation of small libraries of triazolylmethoxy chalcones, flavanones and 2-aminopyrimidines as inhibitors of mycobacterial FAS-II and PknG” (Bioorg Med Chem, 2012)
In brackets after ≈: the same amount, converted by molar mass. Activity calls are given as the source filed them. The calls are words filed in the database; no cut-off is given here.

Key:
[1] = system: Mycolicibacterium aurum; assay: Growth inhibition of Mycobacterium aurum expressing Mycobacterium tuberculosis H37Rv kas operon in fusion Escherichia coli lacZ gene at 50 uM incubated for 12 hrs; type: functional; conditions: read-out: GI
[2] = Toxicity against macrophages incubated for 48 hrs by resazurin dye reduction assay; type: cell-based, Macrophage
How it was run: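 Macrophages from subconfluent monolayers seeded ~1 × 10^6 cells/well in RPMI-1640; compounds 100 to 12.5 µM, 48 h at 37 °C, 5% CO2; resazurin added for 4 h, fluorescence 535/590 nm read against untreated wells as % viability; CC50 taken from viability-versus-concentration plot; triplicates.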

[3] = system: Mycolicibacterium aurum; assay: Inhibition of FAS2 in recombinant Mycobacterium aurum expressing Mycobacterium tuberculosis H37Rv kas operon in fusion Escherichia coli lacZ gene assessed as increase in beta-galactosidase activity at 50 uM incubated for 12 hrs by lacZ reporter gene assay
How it was run: (§1)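 Cells washed, sonicated in PBS pH 7.2; equal Bradford-quantified protein incubated with ONPG (4 mg/ml) 30 min at 37 °C, stopped with Na2CO3, read at 410 nm. Triplicates, experiment repeated twice; isoniazid positive control.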

[4] = system: Mycolicibacterium aurum; assay: Inhibition of FAS2 in recombinant Mycobacterium aurum expressing Mycobacterium tuberculosis H37Rv kas operon in fusion Escherichia coli lacZ gene assessed as increase in beta-galactosidase activity at 100 uM incubated for 12 hrs by lacZ reporter gene assay; how it was run: as §1
[5] = system: Mycolicibacterium aurum; assay: Inhibition of FAS2 in recombinant Mycobacterium aurum expressing hsp60 promoter in fusion Escherichia coli lacZ gene assessed as increase in beta-galactosidase activity at 50 uM incubated for 12 hrs by lacZ reporter gene assay
[6] = system: Mycolicibacterium aurum; assay: Inhibition of FAS2 in recombinant Mycobacterium aurum expressing hsp60 promoter in fusion Escherichia coli lacZ gene assessed as increase in beta-galactosidase activity at 100 uM incubated for 12 hrs by lacZ reporter gene assay
[7] = system: Mycolicibacterium aurum; assay: Growth inhibition of Mycobacterium aurum expressing Mycobacterium tuberculosis H37Rv kas operon in fusion Escherichia coli lacZ gene at 100 uM incubated for 12 hrs; type: functional; conditions: read-out: GI
[8] = molecular target: Serine/threonine-protein kinase PknG (Mycobacterium tuberculosis) (UniProt P9WI73); assay: Inhibition of Mycobacterium tuberculosis recombinant PKnG expressed in Escherichia coli BL21 (DE3) cells using myelin basic protein substrate at 6.25 uM by luciferase activity based ADP-Glo-luminescent kinase assay
How it was run: (§2)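 6-His-PknG from M. tuberculosis genomic DNA cloned into pTriEx4, expressed in E. coli with 0.8 mM IPTG 4 h at 37 °C, purified by Ni2+-NTA then size exclusion. Compounds dissolved in DMSO; assayed with myelin basic protein substrate; ADP formed measured by ADP-Glo luminescence; AX20017 positive control; dose-response series.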

[9] = molecular target: Serine/threonine-protein kinase PknG (Mycobacterium tuberculosis) (UniProt P9WI73); assay: Inhibition of Mycobacterium tuberculosis recombinant PKnG expressed in Escherichia coli BL21 (DE3) cells using myelin basic protein substrate at 3.125 uM by luciferase activity based ADP-Glo-luminescent kinase assay; how it was run: as §2
[10] = molecular target: Serine/threonine-protein kinase PknG (Mycobacterium tuberculosis) (UniProt P9WI73); assay: Inhibition of Mycobacterium tuberculosis recombinant PKnG expressed in Escherichia coli BL21 (DE3) cells using myelin basic protein substrate at 25 uM by luciferase activity based ADP-Glo-luminescent kinase assay; how it was run: as §2
[11] = system: Mycobacterium tuberculosis; assay: Growth inhibition of Mycobacterium tuberculosis H37Rv; type: functional
[12] = molecular target: Serine/threonine-protein kinase PknG (Mycobacterium tuberculosis) (UniProt P9WI73); assay: Inhibition of Mycobacterium tuberculosis recombinant PKnG expressed in Escherichia coli BL21 (DE3) cells using myelin basic protein substrate at 50 uM by luciferase activity based ADP-Glo-luminescent kinase assay; how it was run: as §2
[13] = molecular target: Serine/threonine-protein kinase PknG (Mycobacterium tuberculosis) (UniProt P9WI73); assay: Inhibition of Mycobacterium tuberculosis recombinant PKnG expressed in Escherichia coli BL21 (DE3) cells using myelin basic protein substrate at 100 uM by luciferase activity based ADP-Glo-luminescent kinase assay; how it was run: as §2
[14] = molecular target: Serine/threonine-protein kinase PknG (Mycobacterium tuberculosis) (UniProt P9WI73); assay: Inhibition of Mycobacterium tuberculosis recombinant PKnG expressed in Escherichia coli BL21 (DE3) cells using myelin basic protein substrate at 12.5 uM by luciferase activity based ADP-Glo-luminescent kinase assay; how it was run: as §2

Serine/threonine-protein kinase PknG (Mycobacterium tuberculosis), sequence (P9WI73 whole entry): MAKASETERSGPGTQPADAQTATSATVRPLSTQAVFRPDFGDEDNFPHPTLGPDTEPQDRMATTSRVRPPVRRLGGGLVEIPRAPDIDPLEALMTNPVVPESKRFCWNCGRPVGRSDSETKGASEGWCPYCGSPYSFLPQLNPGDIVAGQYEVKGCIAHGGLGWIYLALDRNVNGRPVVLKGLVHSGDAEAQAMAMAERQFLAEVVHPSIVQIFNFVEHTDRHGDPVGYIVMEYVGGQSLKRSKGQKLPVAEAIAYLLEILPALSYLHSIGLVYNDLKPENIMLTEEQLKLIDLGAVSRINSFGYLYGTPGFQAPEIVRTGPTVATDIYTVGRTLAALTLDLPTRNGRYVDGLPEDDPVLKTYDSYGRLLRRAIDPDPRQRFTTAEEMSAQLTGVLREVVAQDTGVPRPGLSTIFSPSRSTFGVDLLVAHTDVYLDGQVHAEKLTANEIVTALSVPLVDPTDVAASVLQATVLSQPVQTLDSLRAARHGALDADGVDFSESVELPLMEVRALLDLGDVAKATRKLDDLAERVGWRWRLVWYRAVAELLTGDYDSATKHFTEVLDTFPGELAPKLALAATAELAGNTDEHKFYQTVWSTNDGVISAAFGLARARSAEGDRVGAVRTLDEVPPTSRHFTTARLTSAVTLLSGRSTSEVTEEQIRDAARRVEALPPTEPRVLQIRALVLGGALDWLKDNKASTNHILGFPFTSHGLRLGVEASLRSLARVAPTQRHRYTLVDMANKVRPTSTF

Structure (SMILES)	inhibition of growth at 50 µM [1]	CC50 at 48 h [2]	inhibition [3]	inhibition [4]	inhibition [5]	inhibition [6]	inhibition of growth at 100 µM [7]	inhibition [8]	inhibition [9]	inhibition [10]	MIC [11]	inhibition [12]	inhibition [13]	inhibition [14]
O=C(/C=C/c1ccccc1)c1ccc(OCc2cn(Cc3ccccc3)nn2)cc1O	49.9%	80 µM	Active	Active	inactive	inactive	88%							
CCCCCCn1cc(COc2ccc(-c3cc(-c4ccccc4)nc(N)n3)c(O)c2)nn1								0%	0%	0%	50 µg/mL (≈ 112 µM)	13%	23%	0%
CCCCCCn1cc(COc2ccc3c(c2)OC(c2ccc(Br)cc2)CC3=O)nn1 (centres undefined)	68.9%	20.3 µM	Active	Active	inactive	inactive	75.1%							
CC(C)c1ccc(C2CC(=O)c3ccc(OCc4cn(Cc5ccccc5)nn4)cc3O2)cc1 (centres undefined)	54.7%	23.8 µM	Active	Active	inactive	inactive	79.3%							
CCCCCCn1cc(COc2ccc(C(=O)/C=C/c3c(F)cccc3Cl)c(O)c2)nn1	71.6%	> 100 µM	Active	Active	inactive	inactive	79.1%							
O=C(/C=C/c1c(F)cccc1Cl)c1ccc(OCc2cn(Cc3ccc(Br)cc3)nn2)cc1O	53.1%	65.8 µM	Active	Active	inactive	inactive	83%							
CCCCCCn1cc(COc2ccc3c(c2)OC(c2ccc(OC)cc2)CC3=O)nn1 (centres undefined)	55.9%	57.5 µM	Active	Active	inactive	inactive	65.7%							
